Source: ChEMBL document CHEMBL1132647, “Synthesis, calcium mobilizing, and physicochemical properties of D-chiro-inositol 1,3,4,6-tetrakisphosphate, a novel and potent ligand at the D-myo-inositol 1,4,5-trisphosphate receptor” (J Med Chem, 1999)
Several values for one entry are separate records, joined by “and”; a condition that tells them apart may be missing. Equal entries are not always repeated.

Experiments:
RBL-1 = assay: Steady-State [Ca2+] Release from Saponin-Permeabilized RBL Cell Lines; format: functional, cell-based, Rattus norvegicus
L15 = assay: Steady-State [Ca2+] Release from Saponin-Permeabilized L15 Cell Lines
SH-SY5Y = assay: Steady-State [Ca2+] Release from Saponin-Permeabilized SH-SY5Y cell line.; format: functional, cell-based, Homo sapiens
[1] = molecular target: Inositol 1,4,5-trisphosphate receptor (Homo sapiens, UniProt Q14571+Q14573+Q14643); assay: The compound was tested for inhibitory activity against Inositol 1,4,5-trisphosphate receptor in L15 cell line; format: cell-based
Outline: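 Incubation was 30 min at 4 °C with EGTA. Bound and free ligand were separated by vacuum filtration through glass fiber filters and counted by scintillation. IC50 and Hill slope came from computer curve fitting. At least three experiments in duplicate, mean ± SEM.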

Lvec = assay: Steady-State [Ca2+] Release from Saponin-Permeabilized Lvec Cell Lines; format: functional, cell-based
Outline: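 ⁴⁵Ca²⁺ release end point assay at 22 °C in saponin-permeabilized L15 cells (mouse L fibroblasts overexpressing type 1 InsP₃R about 8-fold) or Lvec vector-control cells. Stores were loaded with ⁴⁵Ca²⁺ in ATP-dependent fashion to steady state (about 15 min). Buffer was 120 mM KCl, 2 mM KH₂PO₄, 5 mM succinate, 20 mM Hepes, 2 mM ATP and 2.4 mM MgCl₂, at pH 7.2, with free Ca²⁺ set to 80–150 nM with EGTA. Retained ⁴⁵Ca²⁺ was counted by scintillation. 100% was the release by 10 µM Ins(1,4,5)P₃. EC50 and Hill slope came from curve fitting. At least four experiments in duplicate, mean ± SEM.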

[2] = Hill slope by computer-assisted curve fitting
[3] = Hill slope by computer-assisted curve fitting.

Structure (SMILES) | EC50 (RBL-1) [nM] | EC50 (L15) [nM] | EC50 (SH-SY5Y) [nM] | further results
O=P(O)(O)O[C@@H]1[C@H](O)[C@H](O)[C@@H](OP(=O)(O)O)[C@H](OP(=O)(O)O)[C@H]1O (stereo in doubt; 5) [INS(1,4,5)P3] | 4300 | 740 | – | –
O=P(O)(O)O[C@@H]1[C@H](O)[C@H](O)[C@@H](OP(=O)(O)O)[C@H](OP(=O)(O)O)[C@H]1O (stereo in doubt) [INS(1,4,5)P3] | 4200 | – | 171 | –
O=P(O)(O)OC1C(O)C(OP(=O)(O)O)C(OP(=O)(O)O)C(O)C1OP(=O)(O)O (stereo unspecified) | – | – | – | IC50 [1]: 172 nM
O=P(O)(O)O[C@@H]1[C@H](O)[C@H](O)[C@@H](OP(=O)(O)O)[C@H](OP(=O)(O)O)[C@H]1O (stereo in doubt; 1) [INS(1,4,5)P3] | 170 | 123 | 51.6 | EC50 (Lvec): 247 nM
O=P(O)(O)O[C@@H]1[C@H](O)[C@H](O)[C@@H](OP(=O)(O)O)[C@H](OP(=O)(O)O)[C@H]1O (stereo in doubt; 1) | – | – | – | Hill coefficient [2]: 0.96 and 1.17; Hill coefficient [3]: 1
